In ChEMBL document CHEMBL3862007, “Synthesis and antimicrobial activity of small cationic amphipathic aminobenzamide marine natural product mimics and evaluation of relevance against clinical isolates including ESBL-CARBA producing multi-resistant bacteria” (Bioorg Med Chem, 2016):

Assays:
Bacillus subtilis [1] = experiment: Antibacterial activity against Bacillus subtilis 168 ATCC 23857 after 48 hrs by microdilution method; type: functional; details: subsp. subtilis str. 168 ATCC 23857, 48 h
Staphylococcus aureus [2] = experiment: Antibacterial activity against Staphylococcus aureus ATCC 9144 after 48 hrs by microdilution method; type: functional; details: ATCC 9144, 48 h
[3] = system: Corynebacterium glutamicum; experiment: Antibacterial activity against Corynebacterium glutamicum ATCC 13032 after 48 hrs by microdilution method; type: functional; details: ATCC 13032, 48 h
Escherichia coli [4] = experiment: Antibacterial activity against Escherichia coli ATCC 25922 after 48 hrs by microdilution method; type: functional; details: ATCC 25922, 48 h
Pseudomonas aeruginosa [5] = experiment: Antibacterial activity against Pseudomonas aeruginosa PAO1 DSM 19880 (ATCC 15692) after 48 hrs by microdilution method; type: functional
[6] = Selectivity index, ratio of hemolytic EC50 for human RBC to MIC for Staphylococcus aureus ATCC 9144
[7] = Antibacterial activity against methicillin-resistant Staphylococcus epidermidis RP62A CCUG 31568 (ATCC 35984) after 48 hrs by microdilution method; type: functional
Procedure, shortened: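 Broth microdilution MIC against the reference-strain panel. Compounds were supplied as HCl salts for aqueous solubility in the test medium. Precipitation in the test buffer is flagged at higher concentrations.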

[8] = Hemolytic activity in human RBC after 1 hr; type: ADME, cell-based; details: Erythrocyte
Bacillus subtilis [9] = experiment: Membranolytic activity in Bacillus subtilis 168 ATCC 23857 carrying pCSS962 plasmid measured every second for 30 secs by luciferase reporter assay; type: functional; details: subsp. subtilis str. 168 ATCC 23857
Procedure, shortened: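 B. subtilis 168 carrying pCSS962 (luciferase-expressing) was added as a suspension already containing D-luciferin, with luminescence read in real time up to 120 s. Water served as the untreated control. Chlorhexidine was added to all samples at 30 s as a membranolytic control. Fold induction is the peak sample luminescence over the water-control maximum after chlorhexidine, from two independent experiments.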

Pseudomonas aeruginosa [10] = experiment: Antibacterial activity against Pseudomonas aeruginosa clinical isolate after 24 hrs by microdilution method; type: functional
Enterococcus sp. = experiment: Antibacterial activity against Enterococcus sp. clinical isolate after 24 hrs by microdilution method; type: functional
Klebsiella pneumoniae = experiment: Antibacterial activity against Klebsiella pneumoniae clinical isolate after 24 hrs by microdilution method; type: functional
Escherichia coli [11] = experiment: Antibacterial activity against Escherichia coli clinical isolate after 24 hrs by microdilution method; type: functional
Staphylococcus aureus [12] = experiment: Antibacterial activity against Staphylococcus aureus clinical isolate after 24 hrs by microdilution method; type: functional

Compound | MIC (Bacillus subtilis [1]) | MIC (Staphylococcus aureus [2]) | MIC [3] | MIC (Escherichia coli [4]) | MIC (Pseudomonas aeruginosa [5]) | Selectivity Index [6] | MIC [7] | EC50 [8] | Activity (Bacillus subtilis [9]) | MIC (Pseudomonas aeruginosa [10]) | MIC (Enterococcus sp.) | MIC (Klebsiella pneumoniae) | MIC (Escherichia coli [11]) | MIC (Staphylococcus aureus [12])
CN(C)CCNC(=O)c1ccc(NC(=O)c2cc(C(C)(C)C)cc(C(C)(C)C)c2)cc1.Cl | 8 µg/mL | 16 µg/mL | 4 µg/mL | 32 µg/mL | > 128 µg/mL | > 1 | 8 µg/mL | > 16 µg/mL |  |  |  |  |  | 
CC(C)(C)c1cc(C(=O)Nc2ccc(C(=O)NCCCN)cc2)cc(C(C)(C)C)c1.Cl | 4 µg/mL | 8 µg/mL | 4 µg/mL | 8 µg/mL | 32 µg/mL | 3.9 | 8 µg/mL | 31 µg/mL |  |  |  |  |  | 
CN(C(=O)c1cc(C(C)(C)C)cc(C(C)(C)C)c1)c1ccc(C(=O)NCCN)cc1 |  |  |  |  |  | 0.3 |  |  |  |  |  |  |  | 
CC(C)(C)c1cc(C(=O)Nc2ccc(C(=O)NCCCNC(=N)N)cc2)cc(C(C)(C)C)c1.Cl | 4 µg/mL | 4 µg/mL | 2 µg/mL | 8 µg/mL | 16 µg/mL | 15.5 | 4 µg/mL | 62 µg/mL |  |  |  |  |  | 
CC(C)(C)c1cc(C(=O)Nc2cccc(C(=O)NCCCNC(=N)N)c2)cc(C(C)(C)C)c1.Cl | 4 µg/mL | 4 µg/mL | 4 µg/mL | 8 µg/mL | 16 µg/mL | 14.8 | 8 µg/mL | 59 µg/mL | Dose-dependent effect |  |  |  |  | 
CC(C)(C)c1cc(C(=O)Nc2cc3ccccc3cc2C(=O)NCCNC(=N)N)cc(C(C)(C)C)c1.Cl | 1 µg/mL | 2 µg/mL | 1 µg/mL | 16 µg/mL | 64 µg/mL | > 8 | 2 µg/mL | > 16 µg/mL |  | > 64 µg/mL | 8 µg/mL | 32 µg/mL | 16 µg/mL | 4 µg/mL
CC(C)(C)c1cc(C(=O)Nc2ccccc2C(=O)NCCN)cc(C(C)(C)C)c1.Cl | 4 µg/mL | 8 µg/mL | 4 µg/mL | 16 µg/mL | 64 µg/mL | 3.6 | 8 µg/mL | 29 µg/mL |  | > 64 µg/mL | 8 µg/mL | 32 µg/mL | 16 µg/mL | 8 µg/mL
CC(C)(C)c1cc(C(=O)Nc2cccc(C(=O)NCCCN)c2)cc(C(C)(C)C)c1.Cl | 8 µg/mL | 8 µg/mL | 4 µg/mL | 16 µg/mL | 16 µg/mL | 4 | 8 µg/mL | 32 µg/mL |  |  |  |  |  | 
CC(C)(C)c1cc(NC(=O)c2ccc(C(=O)NCCN)cc2)cc(C(C)(C)C)c1.Cl | 4 µg/mL | 8 µg/mL | 8 µg/mL | 8 µg/mL | 16 µg/mL | 2.6 | 8 µg/mL | 21 µg/mL |  |  |  |  |  | 
CC(C)(C)c1cc(C(=O)Nc2cccc(C(=O)NCCN)c2)cc(C(C)(C)C)c1.Cl | 8 µg/mL | 16 µg/mL | 8 µg/mL | 16 µg/mL | 16 µg/mL | 2.4 | 8 µg/mL | 39 µg/mL |  |  |  |  |  | 
CC(C)(C)c1cc(NC(=O)c2ccc(C(=O)NCCNC(=N)N)cc2)cc(C(C)(C)C)c1.Cl | 4 µg/mL | 4 µg/mL | 2 µg/mL | 8 µg/mL | 16 µg/mL | 11 | 4 µg/mL | 44 µg/mL |  | 8 µg/mL | 8 µg/mL | 16 µg/mL | 8 µg/mL | 4 µg/mL
CN(C(=O)c1cc(C(C)(C)C)cc(C(C)(C)C)c1)c1ccc(C(=O)NCCNC(=N)N)cc1.Cl | 16 µg/mL | 16 µg/mL | 4 µg/mL | 128 µg/mL | 128 µg/mL | 15.2 | 16 µg/mL | 243 µg/mL |  |  |  |  |  | 
CN(C(=O)c1cc(C(C)(C)C)cc(C(C)(C)C)c1)c1ccc(C(=O)NCCCN)cc1.Cl | 128 µg/mL | > 128 µg/mL | 64 µg/mL | > 128 µg/mL | > 128 µg/mL | < 1.3 | > 128 µg/mL | 172 µg/mL |  |  |  |  |  | 
CN(C)CCOC(=O)c1ccc(NC(=O)c2cc(C(C)(C)C)cc(C(C)(C)C)c2)cc1.Cl | 4 µg/mL | 8 µg/mL | 4 µg/mL | > 128 µg/mL | > 128 µg/mL | 3.5 | 8 µg/mL | 28 µg/mL |  |  |  |  |  | 
CC(C)(C)c1cc(NC(=O)c2ccc(C(=O)NCCCNC(=N)N)cc2)cc(C(C)(C)C)c1.Cl | 4 µg/mL | 4 µg/mL | 2 µg/mL | 8 µg/mL | 8 µg/mL | 10.5 | 8 µg/mL | 42 µg/mL |  | 8 µg/mL | 8 µg/mL | 16 µg/mL | 8 µg/mL | 4 µg/mL
CC(C)(C)c1cc(C(=O)Nc2ccc(C(=O)NCCN)cc2)cc(C(C)(C)C)c1.Cl | 4 µg/mL | 8 µg/mL | 4 µg/mL | 8 µg/mL | 16 µg/mL | 3.5 | 8 µg/mL | 28 µg/mL |  | 16 µg/mL | 16 µg/mL | 16 µg/mL | 8 µg/mL | 8 µg/mL
CC(C)(C)c1cc(C(=O)Nc2ccccc2C(=O)NCCCNC(=N)N)cc(C(C)(C)C)c1.Cl | 2 µg/mL | 4 µg/mL | 1 µg/mL | 8 µg/mL | 32 µg/mL | 9.8 | 2 µg/mL | 39 µg/mL |  |  |  |  |  | 
CC(C)(C)c1cc(NC(=O)c2ccc(C(=O)NCCCN)cc2)cc(C(C)(C)C)c1.Cl | 8 µg/mL | 8 µg/mL | 4 µg/mL | 8 µg/mL | 16 µg/mL | 3.5 | 8 µg/mL | 28 µg/mL |  |  |  |  |  | 
CC(C)(C)c1cc(C(=O)Nc2ccccc2C(=O)NCCCN)cc(C(C)(C)C)c1.Cl | 4 µg/mL | 8 µg/mL | 4 µg/mL | 16 µg/mL | 32 µg/mL | 2.9 | 8 µg/mL | 23 µg/mL | Dose-dependent effect |  |  |  |  | 
CC(C)(C)c1cc(C(=O)Nc2cc3ccccc3cc2C(=O)NCCN)cc(C(C)(C)C)c1.Cl | 4 µg/mL | 2 µg/mL | 2 µg/mL | 8 µg/mL | > 128 µg/mL | 11.5 | 8 µg/mL | 23 µg/mL |  | > 64 µg/mL | 2 µg/mL | 64 µg/mL | 8 µg/mL | 2 µg/mL
